Reference: ChEMBL document CHEMBL4402581, “Monohydrazone Based G-Quadruplex Selective Ligands Induce DNA Damage and Genome Instability in Human Cancer Cells” (J Med Chem, 2020)
Activity calls are given as the source filed them. No cut-off for these calls is given here.

What was measured:
[1] = test system: Quadruplex DNA; assay: Effect on c-Kit2 G4 quadruplex DNA architecture at 10 mol.equiv by circular dichroism spectral analysis; format: nucleic-acid assay
Outline: (§1)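 CD spectra of 15 μM G4s or 30 μM hairpin in 20 mM K phosphate pH 7.0 with 5 mM KCl, after annealing. Recorded at 20 °C over 230–360 nm, three scans averaged, buffer baseline subtracted. Ligand was added at 10 mol equiv to the folded DNA from a 10 mM DMSO stock.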

[2] = test system: U2OS; assay: Cytotoxicity against human U2OS cells assessed as reduction in cell viability incubated for 1 hr followed by 48 hrs of recovery in drug free medium by MTT assay; format: functional, cell-based
Outline: (§2)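 Cells grown in DMEM with 10% FBS and 1% glutamine at 37 °C, 5% CO2, and seeded 25 × 10^4 per well. Treatment began 24 h after seeding and lasted 1 or 24 h, followed by 48 h in drug-free medium. MTT was added for 1 h at 37 °C, then DMSO solubilization and absorbance at 595 nm. IC50 came from linear regression; two independent experiments, each in triplicate.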

[3] = test system: U2OS; assay: Cytotoxicity against human U2OS cells assessed as reduction in cell viability incubated for 24 hrs followed by 48 hrs of recovery in drug-free medium by MTT assay; format: functional, cell-based; outline: as §2
[4] = Displacement of Thiazole orange from hairpin duplex DNA incubated for 3 mins by spectrofluorimetry
Outline: (§3)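 Pre-folded DNA (0.25 μM) in K phosphate/KCl buffer was mixed with thiazole orange: 0.50 μM for G4s, 0.75 μM for duplex. Ligand was added stepwise from 0.5 to 10 equiv, with 3 min equilibration at 20 °C after each addition. Excitation 495 nm; emission read at 543 nm. Displacement % = 100 − (F/F0 × 100). DC50 is the concentration giving 50% displacement.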

[5] = test system: Quadruplex DNA; assay: Effect on c-Myc G4 quadruplex DNA architecture at 10 mol.equiv by circular dichroism spectral analysis; format: nucleic-acid assay; outline: as §1
[6] = test system: HeLa; assay: Cytotoxicity against human HeLa cells assessed as reduction in cell viability incubated for 1 hr followed by 48 hrs of recovery in drug free medium by MTT assay; format: functional, cell-based; outline: as §2
[7] = test system: Quadruplex DNA; assay: Binding affinity at FAM/TAMRA-tagged c-Kit2 G4 quadruplex DNA assessed as melting temperature at 2 uM in presence of 25 fold excess duplex DNA by FRET melting assay (reference value: 69.7 +/- 0.3 degreeC); format: nucleic-acid assay
Outline: (§4)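 Dual FAM/TAMRA-labelled oligos (0.2 μM) in 20 mM K phosphate pH 7.0 with 5 mM KCl, annealed 90 °C 5 min, slow-cooled overnight, held 4 °C 24 h. The Tel21 parallel form was annealed at high DNA concentration. Ligand 2 μM. Unlabelled ds12 duplex competitor at 0, 5 or 10 μM final. Tm was read from FRET melting curves.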

[8] = test system: U2OS; assay: Induction of DNA:RNA hybrid formation in human U2OS cells assessed as increase in R loop formation at 10 uM incubated for 60 mins by S9.6 immunofluorescence microscopy; format: functional, cell-based
Outline: (§5)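 U2OS cells were treated at 10 μM for 5–60 min, 24 h after seeding, then fixed in cold methanol and permeabilized with acetone. Stained with S9.6 antibody and anti-nucleolin. The nucleolar signal was subtracted from total nuclear S9.6 fluorescence, and values were normalized to the untreated mean; two biological replicates.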

[9] = test system: Quadruplex DNA; assay: Stabilization of G4 quadruplex DNA in human U2OS cells assessed as TRF2 foci per cell at 2 uM incubated for 24 hrs by immunofluorescence microscopy (reference value: 15.8 +/- 2.6%); format: cell-based
[10] = test system: Quadruplex DNA; assay: Effect on c-Kit1 G4 quadruplex DNA architecture at 10 mol.equiv by circular dichroism spectral analysis; format: nucleic-acid assay; outline: as §1
[11] = target: Quadruplex DNA; assay: Displacement of Thiazole orange from parallel Tel23 G4 quadruplex DNA incubated for 3 mins by spectrofluorimetry; format: nucleic-acid assay; outline: as §3
[12] = test system: Quadruplex DNA; assay: Binding affinity at FAM/TAMRA-tagged c-Kit2 G4 quadruplex DNA assessed as melting temperature at 2 uM by FRET melting assay (reference value: 69.7 +/- 0.3 degreeC); format: nucleic-acid assay; outline: as §4
[13] = test system: Quadruplex DNA; assay: Binding affinity at FAM/TAMRA-tagged c-Kit2 G4 quadruplex DNA assessed as melting temperature at 2 uM in presence of 50 fold excess duplex DNA by FRET melting assay (reference value: 69.7 +/- 0.3 degreeC); format: nucleic-acid assay; outline: as §4
[14] = test system: Quadruplex DNA; assay: Binding affinity at FAM/TAMRA-tagged parallel Tel21 G4 quadruplex DNA assessed as melting temperature at 2 uM in presence of 50 fold excess duplex DNA by FRET melting assay (reference value: 55.4 +/- 0.2 degreeC); format: nucleic-acid assay; outline: as §4
[15] = target: Quadruplex DNA; assay: Displacement of Thiazole orange from c-Kit2 G4 quadruplex DNA incubated for 3 mins by spectrofluorimetry; format: nucleic-acid assay; outline: as §3
[16] = test system: U2OS; assay: Induction of DNA damage in human U2OS cells assessed as increase in gammaH2AX phosphorylation at S139 at 10 uM incubated for 4 hrs by immunofluorescence microscopy; format: functional, cell-based
Outline: (§6)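 U2OS cells were treated with 10 μM for 4 h, pre-extracted 3 min with CSK buffer containing 0.5% Triton X-100, and fixed in 2% paraformaldehyde. Co-stained 1 h for 53BP1 and γH2AX, with DAPI counterstain. Foci were counted per nucleus and normalized to the untreated mean, across three biological replicates.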

[17] = test system: U2OS; assay: Induction of DNA damage in human U2OS cells assessed as increase in phosphorylated 53BPI foci colocalization with gammaH2AX foci at 10 uM incubated for 4 hrs by immunofluorescence microscopy; format: functional, cell-based; outline: as §6
[18] = Effect on hairpin-duplex DNA architecture at 10 mol.equiv by circular dichroism spectral analysis; outline: as §1
[19] = test system: U2OS; assay: Induction of genome instability in human U2OS cells assessed as fold increase in micronuclei formation per 100 cells at 10 uM incubated for 24 hrs by immunofluorescence microscopy relative to control; format: functional
Outline: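 U2OS cells were treated for 24 h, fixed in 4% paraformaldehyde, permeabilized with 0.5% Triton X-100, and stained with DAPI. Micronuclei were counted per 100 cells.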

[20] = test system: Quadruplex DNA; assay: Stabilization of human Tel23 G4 quadruplex DNA assessed as change in melting temperature at 10 mol.equiv by circular dichroism melting assay; format: nucleic-acid assay
Outline: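 CD melting from 20 to 100 °C at 1 °C/min, monitored at 264 nm (c-Kit1, c-Kit2, c-Myc, Tel23-p), 287 nm (Tel23-h) or 280 nm (hairpin). Ligand was at 10 mol equiv with folded DNA (15 μM G4, 30 μM hairpin). ΔTm is Tm with ligand minus Tm without, from curve fits, averaged over triplicates.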

[21] = test system: Quadruplex DNA; assay: Stabilization of G4 quadruplex DNA in human U2OS cells assessed as increase in number of G4 foci at 2 uM incubated for 24 hrs by immunofluorescence microscopy; format: cell-based
[22] = test system: Quadruplex DNA; assay: Displacement of Thiazole orange from c-Kit2 G4 quadruplex DNA incubated for 3 mins by spectrofluorimetry relative to control; format: nucleic-acid assay; outline: as §3
[23] = test system: Quadruplex DNA; assay: Effect on human Tel23 G4 quadruplex DNA architecture at 10 mol.equiv by circular dichroism spectral analysis; format: nucleic-acid assay; outline: as §1
[24] = test system: Quadruplex DNA; assay: Stabilization of G4 quadruplex DNA in human U2OS cells assessed as colocalization of TRF2/[…] foci at 2 uM incubated for 24 hrs by immunofluorescence microscopy (reference value: 18.4 +/- 2.81%); format: cell-based
[25] = test system: U2OS; assay: Induction of DNA:RNA hybrid formation in human U2OS cells assessed as increase in R loop formation at 10 uM incubated for 30 mins by S9.6 immunofluorescence microscopy; format: functional, cell-based; outline: as §5

CC(C)(C)c1cc(/C=N/NC(=N)N)c(O)c(/C=C2/C(=O)Nc3c2ccc2ccccc32)c1.Cl
Activity [1]: inactive | IC50 [2]: 12.5 µM | IC50 [3]: 2060 nM | DC50 [4]: 8.57 µM | Activity [5]: inactive | IC50 [6]: 3.94 µM | Tm [7]: 76.4 °C | Activity [8]: Active | Activity [9]: 15% | Activity [10]: inactive | DC50 [11]: 480 nM | Tm [12]: 77.9 °C | Tm [13]: 76.5 °C | Tm [14]: 68.1 °C | DC50 [15]: 7.8 µM | Activity [16]: Active | Activity [17]: Active | Activity [18]: inactive | fold change (FC) [19]: 3 | ΔTm [20]: < 2 °C | Activity [21]: Active | inhibition [22]: 100% | Activity [23]: inactive | Activity [24]: 16.4% | Activity [25]: Active
